# Measured values: ChEMBL document CHEMBL2157993, “Urea-based inhibitors of Trypanosoma brucei methionyl-tRNA synthetase: selectivity and in vivo characterization” (J Med Chem, 2012)
# pEC50, pIC50: −log10 of the molar value.
# What was measured:
# [1] = Permeability across MDCK2-MDR1 cells expressing MDR1 at 3 uM in absence of 2 uM P-gp inhibitor Elacridal by mass spectroscopy; format: ADME, cell-based, Canis lupus familiaris; conditions: dog, mdck-ii
# Summary of the method: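 MDR1-MDCKII cells seeded on Transwell inserts and assayed 3 days later at 37°C in HBSS with glucose and HEPES. Monolayers preincubated about 30 min with or without 2 μM elacridar, then given compound at 3 μM final (apical). After 60 min shaking, both chambers were sampled for MS. Integrity checked by Lucifer Yellow and TEER. Triplicate. Papp(A-B) and AQ calculated.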
# [2] = molecular target: ATP-dependent translocase ABCB1 (Homo sapiens, UniProt P08183); test: Binding affinity to MDR1 expressed in MDCK2 cells assessed as absorptive quotient at 3 uM in absence of 2 uM by mass spectroscopy; format: ADME, cell-based; conditions: dog, mdck-ii
# Sequence of ATP-dependent translocase ABCB1 (P08183 whole entry): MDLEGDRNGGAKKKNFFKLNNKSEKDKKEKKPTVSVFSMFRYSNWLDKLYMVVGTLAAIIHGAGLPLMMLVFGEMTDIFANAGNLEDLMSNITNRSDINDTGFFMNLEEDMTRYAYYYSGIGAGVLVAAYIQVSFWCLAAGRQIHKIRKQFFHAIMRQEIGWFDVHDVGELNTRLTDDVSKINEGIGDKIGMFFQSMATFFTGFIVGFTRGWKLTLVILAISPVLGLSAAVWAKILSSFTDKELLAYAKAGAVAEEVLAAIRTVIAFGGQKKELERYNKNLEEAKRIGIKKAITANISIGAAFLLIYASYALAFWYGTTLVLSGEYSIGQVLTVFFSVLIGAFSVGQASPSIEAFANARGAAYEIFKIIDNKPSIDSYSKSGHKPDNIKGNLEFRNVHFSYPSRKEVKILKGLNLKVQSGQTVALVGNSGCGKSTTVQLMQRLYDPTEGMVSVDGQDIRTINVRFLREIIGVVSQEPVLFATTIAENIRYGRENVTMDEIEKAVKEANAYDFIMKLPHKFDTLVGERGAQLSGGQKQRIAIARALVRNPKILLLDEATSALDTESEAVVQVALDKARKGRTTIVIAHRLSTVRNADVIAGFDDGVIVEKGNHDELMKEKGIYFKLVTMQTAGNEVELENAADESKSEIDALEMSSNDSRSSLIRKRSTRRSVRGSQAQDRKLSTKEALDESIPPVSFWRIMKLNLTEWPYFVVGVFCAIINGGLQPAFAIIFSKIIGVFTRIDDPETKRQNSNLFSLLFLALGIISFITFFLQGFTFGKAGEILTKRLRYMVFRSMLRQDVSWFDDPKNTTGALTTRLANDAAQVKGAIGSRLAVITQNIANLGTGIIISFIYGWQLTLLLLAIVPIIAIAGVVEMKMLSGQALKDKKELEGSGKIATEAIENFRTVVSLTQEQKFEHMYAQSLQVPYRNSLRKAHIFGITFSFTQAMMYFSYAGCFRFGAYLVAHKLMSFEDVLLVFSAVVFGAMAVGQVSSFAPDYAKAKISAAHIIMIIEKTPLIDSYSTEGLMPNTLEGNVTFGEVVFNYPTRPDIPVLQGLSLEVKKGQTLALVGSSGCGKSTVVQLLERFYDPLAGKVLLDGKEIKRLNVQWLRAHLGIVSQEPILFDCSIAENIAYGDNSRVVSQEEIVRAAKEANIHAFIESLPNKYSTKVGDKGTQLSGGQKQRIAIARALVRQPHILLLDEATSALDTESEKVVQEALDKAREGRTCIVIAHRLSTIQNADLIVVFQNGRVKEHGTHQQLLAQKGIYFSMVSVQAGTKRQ
# Summary of the method: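 Monolayers preincubated about 30 min with or without 2 μM elacridar, then given compound at 3 μM final (apical). After 60 min shaking, both chambers were sampled for MS. Integrity checked by Lucifer Yellow and TEER. Triplicate. Papp(A-B) and AQ calculated.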
# [3] = Drug level in Swiss Webster mouse brain at 5 mg/kg, ip after 60 mins by MS/MS method; format: ADME, organism-based; design: dose 5 mg/kg, route intraperitoneal; conditions: read-out: Drug uptake
# Summary of the method: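 Female Swiss Webster mice, 6-8 weeks old, three per compound, given 5 mg/kg IP in 5% DMSO/3% EtOH/7% Tween 80 saline. Killed at 1 h. Plasma and homogenised brain extracted with acetonitrile containing an extraction standard, with spiked blank brains used for standardisation. Quantified by LC-MS/MS.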
# [4] = system: Trypanosoma brucei; test: Inhibition of protein synthesis in Trypanosoma brucei assessed as reduction in [3H]L-histidine incorporation into proteins incubated for 4 hrs by scintillation counting; format: functional, organism-based
# [5] = Selectivity index, ratio of EC50 for human CRL8155 cells to EC50 for Trypanosoma brucei brucei 427; format: toxicity; conditions: read-out: Ratio EC50
# [6] = Selectivity index, ratio of EC50 for human HepG2 cells to EC50 for Trypanosoma brucei brucei 427; format: toxicity, cell-based; conditions: read-out: Ratio EC50
# [7] = system: Trypanosoma brucei; test: Binding affinity to Trypanosoma brucei MetRS at 100 uM by thermal shift assay
# Summary of the method: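 Thermal shift (ΔTm) read-out with T. brucei MetRS at 0.4 mg/ml and 5% DMSO; otherwise per an earlier protocol. The test agent was at the single concentration in the curator's line. Repeated three times independently.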
# [8] = system: HepG2; test: Cytotoxicity against human HepG2 cells incubated for 48 hrs by alamar blue assay; format: cell-based; conditions: HepG2, 48 h
# Summary of the method: (§1)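 […] cells in RPMI or HepG2 cells in DMEM/F-12, each with 10% serum, seeded at 5×10^3 per well. Exposed to serial compound dilutions for 48 h.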
# [9] = Selectivity ratio of IC50 for human MetRS to IC50 for Trypanosoma brucei MetRS
# Summary of the method: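 Ratio of the human mitochondrial MetRS IC50 to the T. brucei MetRS IC50, each from a [3H]methionine aminoacylation assay.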
# [10] = system: Trypanosoma brucei brucei; test: Growth inhibition of Trypanosoma brucei brucei 427 blood stream forms after 48 hrs by alamar blue assay; format: functional, organism-based; conditions: Trypanosoma brucei, 427, 48 h
# Summary of the method: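 Strain 427 bloodstream forms cultured in HMI-9 with 10% FBS at 37°C, 5% CO2. Triplicate wells seeded at 5×10^4 trypomastigotes with serial compound dilutions from 20 mM DMSO stocks. AlamarBlue read-out at 48 h, with pentamidine as the positive control.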
# [11] = Inhibition of Trypanosoma brucei MetRS aminoacylation activity assessed as reduction in [3H]methionine incorporation into Escherichia coli tRNA pre-incubated for 15 mins before tRNA addition and measured after 120 mins by scintillation counting
# Summary of the method: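 Recombinant enzyme at 10 nM, preincubated 15 min with 12-point two-fold inhibitor dilutions in 25 mM HEPES pH 7.9, 10 mM MgCl2, 50 mM KCl, spermine, BSA, DTT, 1% DMSO and pyrophosphatase. Reaction started with 400 μg/mL E. coli tRNA, 0.1 mM ATP and 250 nM [3H]methionine, run 120 min at room temperature. TCA-precipitated and filtered for scintillation counting. Quadruplicate, with IC50 by sigmoidal fit.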
# [12] = Cmax in mouse at 50 mg/kg, po administered as single dose measured over 6 hrs by MS/MS method; format: ADME, organism-based; design: dose 50 mg/kg, route oral; conditions: in vivo
# Summary of the method: (§2)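 Mice, three per group, given one oral dose of 50 mg/kg in 5% DMSO, 3% EtOH, 7% Tween 80 in saline. Tail-snip blood taken at 0.5, 1, 2, 3, 4 and 6 h. Plasma extracted with acetonitrile and quantified by LC-MS/MS.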
# [13] = Cytotoxicity against human CRL8155 cells incubated for 48 hrs by alamar blue assay; format: cell-based; conditions: CRL8155, 48 h; summary of the method: as §1
# [14] = Tmax in mouse at 50 mg/kg, po administered as single dose measured over 6 hrs by MS/MS method; format: ADME, organism-based; design: dose 50 mg/kg, route oral; conditions: in vivo; summary of the method: as §2
# [15] = Half life in mouse at 50 mg/kg, po administered as single dose measured over 6 hrs by MS/MS method; format: ADME, organism-based; design: dose 50 mg/kg, route oral; conditions: in vivo; summary of the method: as §2
# [16] = AUC in mouse at 50 mg/kg, po administered as single dose measured over 6 hrs by MS/MS method; format: ADME, organism-based, Plasma; design: time < 6 hr, dose 50 mg/kg, route oral; conditions: plasma; summary of the method: as §2
smiles,measurement,setting,value
Oc1cc(NCCCNCc2cc(Cl)cc(Cl)c2)nc2ccccc12,Papp,[1],2.9 ×10⁻⁶ cm/s
same,AQ,[2],0.36
same,concentration at 1 h,[3],< 3 nM
same,inhibition,[4],Dose-dependent effect
same,selectivity ratio,[5],27
same,selectivity ratio,[6],27
O=C(NCCCNCc1cc(Cl)cc(Cl)c1)Nc1ccc(O)cc1,ΔTm,[7],5.8 °C
CC(C)NCC(O)COc1cccc2ccccc12 (configuration not stated) [PROPRANOLOL],AQ,[2],< 0.5
O=C(NCCCNCc1cc(Cl)cc(Cl)c1)Nc1ccncc1,ΔTm,[7],3.1 °C
CCOc1ccc(CNCCCNC(=O)Nc2ccccc2)cc1,ΔTm,[7],0.5 °C
CCOc1ccccc1CNCCCNC(=O)Nc1ccccc1,ΔTm,[7],1.1 °C
O=C(NCCCNCc1cc(Cl)cc(Cl)c1)Nc1ccc(Cl)cc1,ΔTm,[7],5.7 °C
COc1cccc(CNCCCNC(=O)Nc2ccccc2)c1,ΔTm,[7],4.7 °C
Nc1ccccc1NC(=O)NCCCNCc1cc(Cl)cc(Cl)c1,ΔTm,[7],4.7 °C
O=C(NCCCNCc1ccccc1)Nc1ccccc1,ΔTm,[7],1.3 °C
N=C(NCCCNCc1cc(Cl)cc(Cl)c1)Nc1ccccc1,ΔTm,[7],4.5 °C
COc1ccc(CNCCCNC(=O)Nc2ccccc2)cc1,ΔTm,[7],1.1 °C
O=C(NCCCNCc1cc(Cl)cc(Cl)c1)Nc1cccc(F)c1,pEC50,[8],4.75
same,Ratio IC50,[9],39
same,pEC50,[10],6.12
same,ΔTm,[7],7.7 °C
same,pIC50,[11],6.96
COc1cc(Cl)cc(CNCCCNC(=O)Nc2ccsc2)c1,Papp,[1],9.7 ×10⁻⁶ cm/s
same,Cmax,[12],1290 nM
same,pEC50,[13],4.66
same,Tmax,[14],30 min
same,AQ,[2],0.53
same,half-life,[15],82 min
same,AUC at 6 h,[16],2.68 µM·h
same,Ratio IC50,[9],347
same,pEC50,[10],6.82
same,selectivity ratio,[5],147
same,ΔTm,[7],7.9 °C
same,selectivity ratio,[6],147
same,pIC50,[11],7.72
O=C(NCCCNCc1cc(Cl)cc(Cl)c1)Nc1cccs1,pEC50,[8],4.84
same,Ratio IC50,[9],48
same,pEC50,[10],6.46
same,ΔTm,[7],7.6 °C
same,pIC50,[11],7.19
O=C(NCCCNCc1ccccc1Cl)Nc1ccccc1,ΔTm,[7],1.9 °C
O=C(NCCCNCc1cccc(Cl)c1)Nc1ccccc1,ΔTm,[7],5.5 °C
